The record followed here is PubChem BioAssay AID624466 (The Scripps Research Institute Molecular Screening Center, 2012).

The structures appear in SMILES notation. Hit rate of the full screen: of about 360,000 compounds, about 5,400 (1.5%) were called active.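 The calls were made as follows: active = inhibition above a per-plate cutoff, the mean inhibition of test compounds on that plate plus 3 SD (cut at about 49% in these data); inactive = the rest.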 This excerpt belongs to a sample that is enriched for actives.

Trace amine-associated receptor 1 (Homo sapiens), sequence (Q96RJ0 whole entry, looked up): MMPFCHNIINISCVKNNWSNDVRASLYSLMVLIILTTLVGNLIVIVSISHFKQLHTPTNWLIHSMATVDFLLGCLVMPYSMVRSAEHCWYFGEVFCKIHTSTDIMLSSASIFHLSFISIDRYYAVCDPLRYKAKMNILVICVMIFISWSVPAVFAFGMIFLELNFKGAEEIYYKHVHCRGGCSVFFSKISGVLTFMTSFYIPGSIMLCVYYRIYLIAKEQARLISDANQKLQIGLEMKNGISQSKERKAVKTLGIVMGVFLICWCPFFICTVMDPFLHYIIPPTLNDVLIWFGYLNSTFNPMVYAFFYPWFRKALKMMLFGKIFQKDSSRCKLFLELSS

The target of this assay is Trace amine-associated receptor 1 (Homo sapiens) (UniProt Q96RJ0). Nature of the assay: blockers of beta-PEA-driven TAAR1 calcium signal – Fluo-8 calcium fluorescence, CHO RD-HGA16 cells, primary screen (AID 624466).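 Also: 0% = DMSO plus EC80 beta-PEA response and 100% = DMSO alone without agonist.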 As to conditions: CHO RD-HGA16 TAAR1, Fluo-8 calcium fluorescence, antagonist; at 3 µM; hits give high values. In short, it runs like this:
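Assay system: RD-HGA16 CHO cells with stable hTAAR1 and Gα16 / Reagent: EC80 β-phenethylamine stimulus / Doses: 3 µM, single point / Timing: dye loading 75 min at 37 °C, then 30 min room temperature / Measured by: Fluo-8 intracellular calcium dye fluorescence, real-time kinetic reads / Controls: vehicle wells and EC80 agonist wells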
The inhibition is the change of the read-out against control, counted positive when it falls. `c1ccc2c(c1)CCc1snnc1-2`: the inhibition is -2.49% (inactive).

`NC(=O)C1CCN(C(=O)c2ccc3c(=O)n(Cc4cccc(Br)c4)c(=S)[nH]c3c2)CC1`: the inhibition is -0.46% (inactive).

For the compound `Cc1ccc(C(=O)N/C(=C\c2cn(S(=O)(=O)N(C)C)c3ccccc23)C(=O)N2CCCC2)cc1`, the inhibition was 39.7% (inactive).

Regarding `NC(=O)C1=C[C@H](c2csc3ccccc23)C[C@H](OCc2ccc(CO)cc2)O1`, the inhibition is 49.7% (active).

As to `O=S1(=O)CC(N2CCN(Cc3ccccc3F)CC2)CN1Cc1cn(Cc2cccc(C(F)(F)F)c2)nn1` (centres undefined), the inhibition was -13% (inactive).

Turning to `COc1ccc(C(=O)Oc2ccc(-c3nnco3)cc2)cc1S(=O)(=O)N1CCOCC1`, the inhibition is 60.2% (active).

In the case of `COc1cc(/C=C/C(=O)Nc2ccc(OC)c(S(=O)(=O)N3CCOCC3)c2)ccc1OCC#N`, the inhibition is 14.8% (inactive).

`O=C(CSc1nnc(COc2ccc(Cl)cc2)n1Cc1ccco1)N1CCNC1=O`: the inhibition was 11.4% (inactive).

On to `CSc1ccc(Oc2cccc3c2S(=O)(=O)N([C@H](C)c2ccccc2)C[C@@H](COCc2ccccc2)O3)cc1C`, for which the inhibition is 5.23% (inactive).

Take `CSCCC(C(=O)NC(C)(C)C)n1c(-c2ccccc2)nc2ccccc21` (centres undefined): the inhibition was -24.9% (inactive).

`COc1cccc(C(=O)NCCS(=O)(=O)NCC2CCCO2)c1` (centres undefined): the inhibition is 4.1% (inactive).

For `COc1ccc(CC(N)c2csc(NC(=O)Cc3ccccc3)n2)cc1` (centres undefined), the inhibition is 15.7% (inactive).

In the case of `COc1ccc(NC(=O)[C@H](NC(=O)[C@@H]2Cc3ccccc3CN2)c2ccccc2)cc1`, the inhibition was -18% (inactive).

For the compound `O=C(/C=C/c1ccco1)Nc1ccc(Oc2ccccc2)cc1`, the inhibition is 52.3% (active).

Regarding `N#Cc1ccc(OCCCN2CCC(C(O)(c3ccccc3)c3ccccc3)CC2)c(F)c1`, the inhibition was 18.2% (inactive).

For the compound `O=C(C1=C[C@H](c2ccc(C(F)(F)F)cc2)C[C@H](OCc2ccc(CO)cc2)O1)N1CCN(Cc2ccccc2)CC1`, the inhibition was 7.66% (inactive).

`COc1ccc(-c2ccc3c(n2)CCCN3S(=O)(=O)c2ccc(C)cc2)cc1`: the inhibition is 24% (inactive).

For the compound `COc1cc(C2CC(=O)Oc3cc(OC)c(OC)c(OC)c32)cc(OC)c1OC` (centres undefined), the inhibition was 3.9% (inactive).

Regarding `COc1ccc(CCNC(=O)C(=O)NCC2OCCN2S(=O)(=O)c2ccc(F)cc2)cc1OC` (centres undefined), the inhibition is -12% (inactive).

As for `O=C1[C@H]2[C@@H](c3ccc(C(F)(F)F)cc3)N[C@]3(CCCN(Cc4ccc(Br)cc4)C3=O)[C@H]2C(=O)N1Cc1ccccc1`, the inhibition was -23.7% (inactive).

Turning to `COC(=O)c1cc(NC(=O)c2cccnc2)ccc1N1CCOCC1`, the inhibition was -22% (inactive).

`CN(c1ccccc1)S(=O)(=O)c1cc(C(=O)Nc2nc3ccccc3[nH]2)ccc1Cl`: the inhibition is 59% (active).

With `Cn1c(=O)c2c(ncn2CC(=O)N/N=C/c2cn[nH]c2-c2ccc(F)cc2)n(C)c1=O`, the inhibition is 2.24% (inactive).

Consider `CN1CCN(C(=O)c2ccc(NS(=O)(=O)c3ccccc3)cc2)CC1`, for which the inhibition is -8.92% (inactive).

As for `C/C(=N/NC(=O)CCc1ccccc1)c1ccco1`, the inhibition is -8.62% (inactive).

On to `CC(C)(C)n1ncc2c(=O)n(Cc3c(Cl)cccc3Br)cnc21`, for which the inhibition is 58.1% (active).

Take `Cc1ccn2c(=O)c(C(=O)NCCC3=CCCCC3)c(O)nc2c1`: the inhibition is 64.5% (active).

For `CN(C(=O)c1cccc(OC2CCN(S(=O)(=O)N(C)C)CC2)c1)C1CCOC1` (centres undefined), the inhibition was -15.9% (inactive).

In the case of `COc1ccc(NC(=O)N(C)C[C@@H]2OCCCC[C@@H](C)Oc3ccc(NC(=O)NC4CCCCC4)cc3C(=O)N([C@H](C)CO)C[C@@H]2C)cc1`, the inhibition is 2.84% (inactive).

As for `Cc1c(Cl)cnc(NC(=O)COC(=O)c2ccc(S(=O)(=O)NCc3ccco3)cc2)c1Cl`, the inhibition is -10.1% (inactive).

In the case of `Cc1cccc(C)c1NC(=O)C(c1ccc(C(F)(F)F)cc1)n1c(=O)c(-c2ccco2)nc2ccccc21` (centres undefined), the inhibition is -9.78% (inactive).

For `COc1ccccc1CCNS(=O)(=O)c1cn(C)nc1C`, the inhibition was -36.9% (inactive).

With `Cc1ccc(S(=O)(=O)CC(=O)NC(C)c2ccccc2)cc1` (centres undefined), the inhibition is -14.5% (inactive).

For `Cc1ccc(CC2CC(=O)N(c3cc(C)ccc3C)C2=O)cc1` (centres undefined), the inhibition is -18.2% (inactive).

Take `COc1cccc(NC(=O)CN(C)C(=O)c2cc(Cl)nc3ccccc23)c1`: the inhibition was 18.8% (inactive).

With `COc1ccc(C2=NS(=O)(=O)N(C)C(C(=O)N(C)Cc3ccccc3)=C2)cc1`, the inhibition was 11.5% (inactive).

In the case of `O=C(N[C@@H](Cc1ccccc1)C(=O)OCc1ccccc1)c1nc[nH]c1C(=O)N[C@@H](Cc1ccccc1)C(=O)OCc1ccccc1`, the inhibition is 15.8% (inactive).

As for `Cc1ccc(OCCC(=O)OCC(=O)N2c3ccccc3NC(=O)C2(C)C)cc1`, the inhibition was 50.6% (active).

Take `CS(=O)(=O)N1CCc2cc(C(=O)Nc3ccccc3)ccc21`: the inhibition was 9.11% (inactive).

For the compound `CCCCn1nc(C(=O)Nc2cccc(C(=O)NC3CC3)c2)c2ccccc2c1=O`, the inhibition was 48.7% (active).

Take `CNC(=O)C1CC(=O)N(Cc2ccc3c(c2)OCO3)C(=Nc2ccc(F)cc2)S1` (centres undefined): the inhibition is 11.3% (inactive).

In the case of `CN(C)c1ccc(/C=C2\NC(=S)N(Cc3ccccc3)C2=O)cc1`, the inhibition was 74.3% (active).

As to `CCCCCc1c(-c2cccc(Br)c2)ncn1CCc1ccccc1OC`, the inhibition was 43.2% (inactive).

On to `N#Cc1ccc(C(C(=O)NCc2ccccc2)n2c(=O)c(-c3ccco3)nc3ccccc32)cc1` (centres undefined), for which the inhibition was -2.89% (inactive).

As to `Cc1ccc(F)cc1S(=O)(=O)Nc1cccc(C(=O)N2CCCC(C(N)=O)C2)c1` (centres undefined), the inhibition was -13.3% (inactive).

Regarding `COC(=O)C1=C(C)N(Cc2cccc(C(F)(F)F)c2)C(=NCc2ccccc2)NC1c1ccccc1C(F)(F)F` (centres undefined), the inhibition is -4.18% (inactive).

As for `Cc1ccc2cc(C)c(N3CCN(c4ccc(F)cc4)CC3)nc2c1`, the inhibition is -19.1% (inactive).

Turning to `O=C(NCCc1ccc(F)cc1)c1ccc(S(=O)(=O)N2CCCCC2)cc1`, the inhibition was -0.8% (inactive).

As to `CCOc1ccc(C(=O)Nc2ccc(CN3CCOCC3)cc2)cc1Cl`, the inhibition was 3.95% (inactive).

In the case of `C[C@H](CO)N1C[C@H](C)[C@H](CN(C)C(=O)Nc2ccc(C(F)(F)F)cc2)Oc2c(NC(=O)c3ccncc3)cccc2C1=O`, the inhibition was 3.31% (inactive).

For `CCC(c1nnnn1Cc1ccco1)N(Cc1cc2cc(OC)ccc2[nH]c1=O)C1CCCCC1` (centres undefined), the inhibition was -35.8% (inactive).

As to `CCc1ccc2oc(-c3ccc(N)cc3)nc2c1`, the inhibition is 8.65% (inactive).

Regarding `Oc1ccc(/C=N/Nc2nc(-c3ccccc3F)nc3ccccc23)c(O)c1`, the inhibition was 82.1% (active).

As to `CCC(c1nnnn1Cc1ccco1)N(CCc1ccccc1)Cc1cc2cccc(C)c2[nH]c1=O` (centres undefined), the inhibition is -1.4% (inactive).

For the compound `O=C(C[C@H]1CC[C@@H](NC(=O)c2ccncc2)[C@@H](CO)O1)NCC1CC1`, the inhibition was -5.86% (inactive).

Take `COc1ccc(N(CC(=O)N/N=C/c2cccs2)S(=O)(=O)c2ccc(OC)c(OC)c2)cc1`: the inhibition is 69.2% (active).

In the case of `O=[N+]([O-])c1cc([N+](=O)[O-])c2cccnc2c1O`, the inhibition is 2.43% (inactive).

In the case of `Cc1ccc(S(=O)(=O)N(CC(=O)NCc2ccco2)c2ccccc2C)cc1`, the inhibition is 5.84% (inactive).

On to `Cc1cc(OCCCCOc2ccc(C#N)cc2)ccc1[N+](=O)[O-]`, for which the inhibition is 51.1% (active).

For `CN(C)S(=O)(=O)c1cccc(NC(=O)COC(=O)c2cc(=O)[nH]c(=O)[nH]2)c1`, the inhibition is -12.5% (inactive).

Consider `CC(C)(C)OC(=O)NCCCCCNC(=O)c1[nH]cnc1C(=O)Nc1nccs1`, for which the inhibition is 38.9% (inactive).

As for `O=C1N[C@@H](c2ccccc2)COC(=O)[C@H](Cc2ccc(F)cc2)C/C=C\C[C@@H]1CC(=O)N(CCO)Cc1ccccc1`, the inhibition was 42.8% (inactive).

With `Nc1[nH]c(C(=O)c2ccc(Br)cc2)c(-c2ccc3c(c2)OCO3)c1C(=O)NCCc1c[nH]c2ccccc12`, the inhibition is -6.65% (inactive).

On to `Cc1ccc(SCC(=O)Nc2ccc3c(c2)OCCO3)cc1`, for which the inhibition was -11.4% (inactive).

With `CCOCCCN1C(=O)CN(C2CCCCC2)C(=O)C1c1ccc(OCC)c(OC)c1` (centres undefined), the inhibition was 11.2% (inactive).

Regarding `CN[C@H]1C[C@H]2c3cc(Oc4ccccc4C)ccc3CCN2C(=O)[C@H]1[C@H](C)O`, the inhibition was 0.22% (inactive).

As for `FC(F)(F)c1cccc(-c2nc3ccccc3n2C(c2ccccc2)c2nc3ccccc3[nH]2)c1` (centres undefined), the inhibition is 18.4% (inactive).

`COc1ccc(C(=O)CCC(=O)Nc2cccnc2)c(OC)c1`: the inhibition was -6.73% (inactive).

For `COC(=O)COc1ccc(S(=O)(=O)N2CCOCC2)cc1`, the inhibition is -11.5% (inactive).

As to `CN1C(=O)C(Br)(Br)CC1c1cccnc1` (centres undefined), the inhibition was -9.8% (inactive).

Regarding `O=c1onc(-c2c(F)cccc2F)n1-c1ccccc1Cl`, the inhibition was 4.53% (inactive).

For the compound `Cc1ccc(-c2nnc(SCC(=O)N/N=C/c3cccs3)n2-c2ccc(C)cc2)cc1`, the inhibition is 7.24% (inactive).

Turning to `COc1ccc(C2=NOC(Cn3nc(C(=O)NCc4ccc5c(c4)OCO5)cc3-c3ccccc3)C2)cc1` (centres undefined), the inhibition was 59.7% (active).

On to `O=C(NN=Cc1ccccc1O)NN=Cc1ccccc1O`, for which the inhibition is 53.9% (active).

As for `COc1ccc(S(=O)(=O)N2CCOC2CNC(=O)C(=O)NCc2ccncc2)cc1C` (centres undefined), the inhibition was -15.9% (inactive).

With `CCOC(=O)C1=C(c2ccccc2)O/C(=C(/C(=O)OC)C(F)(F)F)S1`, the inhibition is -4.35% (inactive).

For the compound `Cc1cc(C(C)(C)C)oc1C(=O)N(CC(=O)NC1CCCC1)Cc1ccc(Cl)cc1`, the inhibition is 56.4% (active).

In the case of `CC1(C(=O)NCc2ccccc2)CSCC(=O)N1CCCN1CCOCC1` (centres undefined), the inhibition was -18.5% (inactive).

As to `COc1ccccc1CNC(=O)C1CCCN(S(=O)(=O)c2cccc3cccnc23)C1` (centres undefined), the inhibition is -10.9% (inactive).

Turning to `CCCCCCCCN1C(=O)[C@H](CC(=O)NCC23CC4CC(CC(C4)C2)C3)C[C@@]2(C(=O)OC)CCCCC=C12`, the inhibition is -15.3% (inactive).

Take `O=C(OCC(=O)N(CCc1ccccc1)Cc1ccccc1)c1ccccc1[N+](=O)[O-]`: the inhibition was 71.1% (active).

In the case of `C=CCc1cc(S(=O)(=O)c2ccc(O)c(CC=C)c2)ccc1O`, the inhibition was 56.9% (active).

Regarding `O=C(Nc1ccc(S(=O)(=O)N2CCOCC2)cc1)C1CCN(S(=O)(=O)c2ccc(Cl)cc2)CC1`, the inhibition is 8.67% (inactive).

Regarding `COc1ccc(OC)c(C(=O)NC2CCCc3c2cnn3-c2cc(C)cc(C)c2)c1` (centres undefined), the inhibition is -17.8% (inactive).

`CC[C@H](NC(=O)[C@H](Cc1ccccc1)NC(=O)[C@H]1O[C@@H](n2cnc3c(=O)[nH]c(N)nc32)[C@H](O)[C@@H]1O)c1ccccc1`: the inhibition is -41.7% (inactive).

With `CC(C)c1cccc(-c2csc(C(O)c3ccccc3)n2)c1` (centres undefined), the inhibition is 17.5% (inactive).

`CCOc1ccc(Cn2nnc(C(=O)Nc3ccc(OC)cc3OC)c2N)cc1`: the inhibition is -4.89% (inactive).

Regarding `Cc1onc(-c2c(F)cccc2Cl)c1C(=O)Nc1cccc(S(=O)(=O)N2CCCCC2)c1`, the inhibition is 60.4% (active).

Regarding `c1ccc(CSc2ncnc3c2sc2nc(N4CCOCC4)c4c(c23)CCCC4)cc1`, the inhibition was -16.6% (inactive).
